Compounds with a hit are over-represented: about 2.9% of the library has one in this group of screens.
Wee1 degr inh – inhibitors of human Wee1 degradation | HeLa Luc-Wee1K328M stability, luciferase luminescence; 100% = proteasome inhibitor MG132 effect | AID 1321 | reporter increase, % at 5 µM | 220,000 tested, 1.2% active;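 active = activation above the mean of all tested compounds plus 3 SD, set per screening run, cut at about 8.8% in these data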;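 note: cells exposed to compound for 20 h before luminescence read; 0% = DMSO alone and 100% = MG132 at 30 µM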
proKLK7 act – activators of human kallikrein-7 zymogen; 370,000 tested, 0.9% active; activation, % at 7 µM; P49862; purified proKLK7, EDANS-DABCYL substrate fluorescence; 100% is mature enzyme control, 0% vehicle; AID 652039;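 active = activation above the mean of all tested compounds plus 3 SD, computed per campaign excluding outliers beyond control limits, cut at about 13% in these data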
Target sequence (P49862 whole entry, looked up): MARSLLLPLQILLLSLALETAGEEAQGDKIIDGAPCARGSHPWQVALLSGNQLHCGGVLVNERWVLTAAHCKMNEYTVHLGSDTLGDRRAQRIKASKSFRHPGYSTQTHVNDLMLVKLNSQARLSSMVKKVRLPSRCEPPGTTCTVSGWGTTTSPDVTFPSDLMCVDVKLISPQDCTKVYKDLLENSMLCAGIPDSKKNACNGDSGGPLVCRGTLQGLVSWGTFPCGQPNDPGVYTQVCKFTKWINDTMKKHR
Runt-CBFb FRET – blocks binding of human RUNX1 Runt domain to CBFb | Cerulean-Runt/Venus-CBFb FRET ratio 530/480, 1 h | inhibition, % at 20 µM | 220,000 tested, 0.46% active | AID 1496;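 active = inhibition over about 50% at 20 µM in the single-dose screen, limit read from the data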;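 note: 0% = DMSO wells and 100% = excess unlabeled CBFb competitor control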
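Assay system: Cerulean-Runt domain / Medium: Tris 50 mM pH 7.5, KCl, K2SO4, 0.01% BSA / Timing: protein complex preformed 1 h, compound exposure 1 h, room temperature, dark / Measured by: FRET, excitation 422 nm, emission at 530 and 480 nm / Evaluation: loss of energy transfer signal / Control set: 5 µM unlabeled CBFb as full-inhibition high control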
RanGTP-Impb inh – disruptors of Ran-importin-beta complex formation – biochemical, FRET, CFP-Ran, YFP-importin-beta, homogeneous, primary screen. cell-free CFP-Ran/YFP-importin-beta FRET ratio. AID 2216. inhibition, % (no concentration beside the values). 300,000 tested, 1.1% active;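 active = more than half of the replicate wells show a fall in the fluorescence ratio signal beyond about 16%, limit read from the data, passing the limit was not always enough; inconclusive = exactly half of the replicate wells pass the set limit; inactive = fewer than half of replicates pass the limit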;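 note: 0% = DMSO wells and 100% = Ran loaded with GDP instead of GTP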
AI-2 QS modul – Vibrio harveyi AI-2 quorum sensing modulation. Vibrio harveyi JMH597 AI-2 luminescence/OD600 ratio, 9 h; active compounds read low; strain lacks LuxN and CqsS sensors; 0 = neutral-control median. activity change, % at 7.5 µM. 300,000 tested, 0.4% active; in the data active = activity change below about -75%, passing the limit was not always enough; inconclusive = no clear call, values can overlap the other calls;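 note: luminescence divided by OD600 gain over 9 h not by final OD600 alone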
Runt-SMMHC FRET – Runt domain-CBFb-SMMHC interaction inhibition; inhibition, % at 20 µM; AID 1434; Q01196+Q13951; 220,000 tested, 0.74% active; Cerulean-Runt/Venus-CBFb-SMMHC FRET ratio 530/480, 1 h;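 active = mean inhibition across duplicate retests at 20 µM reaching about 50%, limit read from the data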;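 note: 0% = DMSO wells and 100% = wells with excess untagged CBFb-SMMHC; inhibitors lower the FRET ratio by blocking Runt binding to CBFb-SMMHC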
Starred values were filed as active, the others as inactive; ? = inconclusive; . = no result shown.

SMILES | Wee1 degr inh | proKLK7 act | Runt-CBFb FRET | RanGTP-Impb inh | AI-2 QS modul | Runt-SMMHC FRET
Nc1ccc2nc(C3CCCCC3)[nH]c2c1 | 8 | 0 | 0 | 2 | 32 | 0
CCCc1nc(SCC(=O)N2CCCCCC2)c2c(=O)n(C)c(=O)n(C)c2n1 | . | . | . | -2 | -3 | .
N#C/C(=C\c1cccnc1)c1ccccn1 | . | -1 | . | -3 | 15 | .
COc1ccc(OC)c(C2CC(=O)N3CN(c4ccccc4)CSC3=C2C#N)c1 (configuration not stated) | -3 | 0 | 33 | -7 | 13 | 62*
CC1CCc2sc(C(=O)OC(C)C(=O)Nc3ncc(Cl)cc3Cl)cc2C1 (configuration not stated) | 10* | . | -3 | 1 | 18 | -1
CCCN1CCc2c(sc(NC(=O)CCS(=O)(=O)c3ccccc3)c2C(=O)OC)C1 | . | -3 | . | 155* | -1 | .
CCOC(=O)N1CCN(C(=O)c2ccc(CS(=O)c3ccccc3)o2)CC1 (configuration not stated) | . | 0 | . | 2 | 5 | .
COC(=O)c1ccc2nc(-c3ccc(C)cc3)c(Cc3cccc(Cl)c3)n2c1 | . | -3 | . | . | . | .
CCOC(=O)c1cc2c(=O)n3ccccc3nc2n(C(C)C)c1=NC(=O)c1c(-c2ccccc2Cl)noc1C | 2 | -8 | 82* | 1 | 0 | 88*
Cc1cccn2c(=O)c3cc(C#N)c(=O)n(Cc4cccnc4)c3nc12 | . | 6 | 79* | . | . | 41
CCCn1nc(NC(=O)c2ccco2)c2cc3ccc(C)cc3nc21 | . | -188 | 24 | 57* | 11 | 48
Cn1cnc(S(=O)(=O)NC2CCN(Cc3c(F)cccc3Cl)CC2)c1 | . | 0 | . | 1 | 14 | .
CCCn1c(NC(=O)CN2C(=O)NC3(CCCCC3)C2=O)nc2ccccc21 | . | 0 | . | -1 | 12 | .
Nc1cc(S(=O)(=O)Nc2ccc(Br)cc2)ccc1Cl | 9.4* | 0 | -2 | -2 | -76* | -4
CCCc1cc(C(=O)Nc2ccc(CC)cc2)no1 | . | 0 | . | 4 | 15 | .
CN1CCN(S(=O)(=O)c2ccc(N(C)Cc3c(F)cccc3Cl)nc2)CC1 | . | 0 | . | . | . | .
CNc1nc(-c2ccc3c(c2)CCN3C(=O)c2ccccc2F)c(C)s1 | 5 | 0 | 39 | 0 | 9 | 26
NC(=O)CCS(=O)(=O)c1ccc(Cl)cc1 | 10* | 0 | 1 | 1 | 20 | 1
O=C(NCc1ccco1)c1ccc(COc2ccccc2Cl)cc1 | 13* | 0 | -1 | 1 | 23 | -2
C/C(=N/NC(=O)c1cccs1)c1c(C)[nH]n(-c2nc3ccccc3s2)c1=O | 0 | 0 | 45 | -7 | 11 | 98*
CC(C)c1ccc(NC2CCCN(C(=O)c3ccsc3)C2)cc1 (configuration not stated) | . | 0 | . | -1 | 23 | .
CC(=O)c1cccc(NC(=O)c2ccc(-c3ccccc3[N+](=O)[O-])o2)c1 | 1 | 0 | -2 | 1 | 11 | -5
Cc1cccc(N2CCN(C(=O)c3ccc4nc(-c5ccco5)c(-c5ccco5)nc4c3)CC2C)c1 (configuration not stated) | 2 | 1 | 13 | 35* | 11 | -15
O=C1CSC(c2ccc([N+](=O)[O-])cc2)N1c1ccc(O)cc1 (configuration not stated) | . | 1 | . | 1 | 2 | .
COc1ccccc1NC(=O)CNc1ccc(F)c(Cl)c1 | 0 | 0 | 1 | 4 | 18 | 0
SMILES | Wee1 degr inh | proKLK7 act | Runt-CBFb FRET | RanGTP-Impb inh | AI-2 QS modul | Runt-SMMHC FRET
Oc1ccc2nnc3c(Br)cnn3c2c1 | . | 6 | . | 53* | 22 | .
CC(=O)N=c1c(C#N)cc2c(=O)n3ccccc3nc2n1Cc1ccccc1 | 0 | -1 | 138* | 32* | 23 | 81*
CCOC(=O)c1ccc(N2CCOCC2)c(NC(=O)c2c(-c3ccccc3)noc2C)c1 | 10* | 1 | -3 | -4 | 14 | -5
CC(C)(C)S(=O)N1Cc2cc(C(=O)Nc3ccc(-c4ccccc4)cc3)nc(-c3cccc(-c4cc5ccccc5o4)c3)c2[C@@H]1CCO (some centres not stated) | . | 5 | . | . | . | .
N#CC1=C(N)Oc2cc(N)ccc2C1c1cccnc1 (configuration not stated) | -3 | 1 | -4 | 24* | 12 | -4
CCC(C)c1ccc(O)c(NC(=O)c2cncc(Br)c2)c1 (configuration not stated) | -2 | -1 | 2 | -3 | -85* | 2
COc1ccc(/C=C/c2nnc(NC(=O)CSc3ccc(C)cc3)s2)cc1 | -1 | -1 | 1 | 7 | 29 | 124*
C[C@H](CO)N1C[C@H](C)[C@@H](CN(C)C(=O)Nc2ccc3c(c2)OCO3)Oc2ccc(NC(=O)Cn3cnnn3)cc2C1=O | . | 0 | . | . | . | .
Cc1cc(NCCCOC(C)C)n2c(nc3ccccc32)c1C#N | . | -4 | . | 26* | 42 | .
O=C(CSc1ccc(F)cc1)Nc1ccc(C2SCCS2)cc1 | 9.5* | 0 | -1 | 1 | -24 | -5
COc1ccc(OC)c2[nH]c(C(=O)O)cc12 | 0 | 0 | -1 | 0 | 22 | -1
O=C(/C=C/Sc1ccccc1)c1ccc(Cl)cc1 | 4 | 0 | 1 | -2 | -53 | -10
CCOC(=O)C1Cc2c([nH]c3ccccc23)C(C)N1 (configuration not stated) | -2 | 1 | -1 | 3 | 19 | 5
COc1ccc2[nH]c3c(c2c1)CCN1C(=O)C(CC(=O)NCc2ccco2)C[C@H](C(=O)N2CCCCC2)[C@@]31C (some centres not stated) | . | 0 | . | . | . | .
O=C(O)c1cncc(C#CCC2CCCCC2)c1 | 3 | 0 | 0 | 0 | 2 | -14
COCCCN(CCC#N)C(=O)c1c(-c2c(Cl)cccc2Cl)noc1C | 3 | 0 | 2 | -1 | 10 | 1
O=C(CCCc1ccccc1)Nc1cccc2c1CCCC2 | 11* | 0 | 9 | -3 | 17 | -3
CCn1c(COc2cc(C)ccc2C(C)C)nnc1SCC(=O)Nc1nccs1 | 11* | 0 | -6 | -2 | 16 | -6
Cc1cc(C)c(NC(=O)CNC(=O)COC(=O)CN2C(=O)NC3(CCCC3)C2=O)c(C)c1 | . | 0 | . | 4 | 9 | .
O=C(OCCN1CCN(C2CN(Cc3cn(Cc4ccccc4C(F)(F)F)nn3)S(=O)(=O)C2)CC1)c1cc2ccccc2o1 (configuration not stated) | . | 0 | . | . | . | .
O=C(CCc1ccccc1)NNc1cc(N2CCCCC2)nc(N2CCCCC2)n1 | 1 | 0 | -5 | 71* | -2 | -7

Screening data deposited in PubChem by several laboratories.
